This note sets out measurements from ChEMBL document CHEMBL4725312, “Pre-clinical evidences of the antileishmanial effects of diselenides and selenocyanates” (Bioorg Med Chem Lett, 2020).

Molecules are shown by their SMILES. The source made the active and inactive calls. The rule behind the calls is not given here. A value given as a limit tells only on which side of the number the result lay.

In experiment [1] the test system is Leishmania infantum. As to the kind of experiment: Antileishmanial activity against axenic amastigote state of Leishmania infantum incubated for 24 hrs. It is filed as functional, organism-based.
The next experiment has as its system THP-1. As to the kind of experiment: Cytotoxicity against human THP-1 cells assessed as reduction in cell viability incubated for 24 hrs. It counts as cell-based. The settings on record: THP-1, 24 h.
Experiment [2] in a line: Ratio of IC50 for human THP1 cells to IC50 for axenic amastigote state of Leishmania infantum. An outline of the steps:
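Selectivity index was calculated as the THP-1 cytotoxicity IC50 (24 h exposure) divided by the IC50 against L. infantum amastigotes.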

A short description of experiment [3]: Ratio of IC50 for mepacrine to IC50 for test compound for inhibition of trypanothione reductase (unknown origin). A digest of the protocol: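 Trypanothione reductase inhibition assay, with mepacrine run alongside as the positive-control TryR inhibitor. The value is mepacrine IC50 divided by test-compound IC50 in the same assay.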
Experiment [4] is described as follows: Inhibition of trypanothione reductase (unknown origin). An outline of the steps:
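Trypanothione reductase inhibition was expressed as IC50, with mepacrine run alongside as the positive-control TryR inhibitor.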

Experiment [5] deals with Leishmania infantum. The experiment is described as follows: Antileishmanial activity against axenic amastigote state of Leishmania infantum infected in human THP-1 cells at 3 uM incubated for 48 hrs. It counts as functional, organism-based. An outline of the steps:
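THP-1 cells infected with L. infantum amastigotes were exposed to compounds at 3 μM for 48 h. Infection rate was the read-out, with autofluorescence correction applied, and results were reported as means.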

As a reminder, the IC50 is the concentration needed to halve the response being measured. As to `O=C(NC(=[Se])Nc1ccc([Se][Se]c2ccc(NC(=[Se])NC(=O)c3ccc(Cl)cc3)cc2)cc1)c1ccc(Cl)cc1`, the IC50 in the experiment with Leishmania infantum [1] and with THP-1 was > 25 µM throughout.
As for `COc1cc(OC)cc(C(=O)NC(=[Se])Nc2ccc([Se][Se]c3ccc(NC(=[Se])NC(=O)c4cc(OC)cc(OC)c4)cc3)cc2)c1`, the “Ratio IC50” value in experiment [2] is given as >2.77. In addition, the figures for the IC50 with Leishmania infantum [1] and in the experiment on THP-1 were 9.22 µM and > 25 µM, respectively.
Taken in the same sequence, the figures for `O=C(O)COCC(=O)Nc1ccc([Se][Se]c2ccc(NC(=O)COCC(=O)O)cc2)cc1` were >2.06, 12.1 µM and > 25 µM.
Regarding `O=C(NC(=[Se])Nc1ccc([Se][Se]c2ccc(NC(=[Se])NC(=O)c3ccno3)cc2)cc1)c1ccno1`, the “Ratio IC50” value in experiment [2] amounted to 3.1. Further, the IC50 turned out to be 0.35 µM in the experiment on Leishmania infantum [1] and 1.07 µM in the experiment with THP-1.
On to `N#C[Se]c1ccc(NC(=O)/C=C\C(=O)O)cc1`, for which the concentration for half-maximal inhibition (IC50) in the experiment on Leishmania infantum [1] and in the experiment on THP-1 was > 25 µM each time.
With `N#C[Se]c1ccc(NC(=O)C2CCCCC2C(=O)O)cc1` (centres undefined), the “Ratio IC50” value in experiment [2] is on record as >2.35. The figures for the IC50 in the experiment with Leishmania infantum [1] and in the experiment on THP-1 were 10.6 µM and > 25 µM, respectively.
As to `O=C1C=CC(=O)N1c1ccc([Se][Se]c2ccc(N3C(=O)C=CC3=O)cc2)cc1`, the “Ratio IC50” value in experiment [2] was 9.91; in experiment [3] it was 30. Moreover, the half-inhibitory concentration (IC50) in the experiment with Leishmania infantum [1] is 1.54 µM; in experiment [4] it was 0.23 µM; in the experiment with THP-1 it was 15.2 µM. In addition, the result in the experiment on Leishmania infantum [5] was Active.
Turning to `O=C(NC(=[Se])Nc1ccc([Se][Se]c2ccc(NC(=[Se])NC(=O)c3cnc4ccccc4c3)cc2)cc1)c1cnc2ccccc2c1`, the “Ratio IC50” value in experiment [2] was determined as 4.15. Further, the IC50 in the experiment with Leishmania infantum [1] is 3.08 µM; with THP-1, 12.8 µM.
Turning to `O=C1c2ccccc2C(=O)N1c1ccc([Se][Se]c2ccc(N3C(=O)c4ccccc4C3=O)cc2)cc1`, the “Ratio IC50” value in experiment [2] is given as 11.08. The values for the IC50 (in the experiment with Leishmania infantum [1]; in experiment [4]; with THP-1) were 2.07 µM, 21.8 µM and 23 µM, respectively. Moreover, the outcome in the experiment on Leishmania infantum [5] was Active.
For the compound `Cc1ccc(C(=O)NC(=[Se])Nc2ccc([Se][Se]c3ccc(NC(=[Se])NC(=O)c4ccc(C)cc4)cc3)cc2)cc1`, in experiment [2], the “Ratio IC50” value is >1.66. Further, the 50% inhibitory concentration (IC50) with Leishmania infantum [1] is 15 µM; in the experiment with THP-1, > 25 µM.
`O=C1COCC(=O)N1c1ccc([Se][Se]c2ccc(N3C(=O)COCC3=O)cc2)cc1`: the “Ratio IC50” value in experiment [2] is reported as 0.82. Also, the IC50 turned out to be 10.4 µM in the experiment on Leishmania infantum [1] and 8.53 µM with THP-1.
Regarding `N#C[Se]c1ccc(NC(=O)C2C3C=CC(O3)C2C(=O)O)cc1` (centres undefined), the “Ratio IC50” value in experiment [2] came out at 7.76; in experiment [3] it was 30. For the same compound, the values for the IC50 (in the experiment with Leishmania infantum [1]; in experiment [4]; in the experiment on THP-1) were 3.22 µM, 0.54 µM and 21.5 µM, respectively. Further, the outcome in the experiment with Leishmania infantum [5] was inactive.
Take `O=C(O)C1C2C=CC(O2)C1C(=O)Nc1ccc([Se][Se]c2ccc(NC(=O)C3C4C=CC(O4)C3C(=O)O)cc2)cc1` (centres undefined): the “Ratio IC50” value in experiment [2] is reported as >19.13. Also, the IC50 in the experiment with Leishmania infantum [1] is 1.31 µM; in experiment [4], 25 µM; in the experiment with THP-1, > 25 µM. Further, in the experiment on Leishmania infantum [5], the outcome was Active.
In the case of `CCCCCCCCCCCCCCCCOP(=O)([O-])OCC[N+](C)(C)C` [MILTEFOSINE], the “Ratio IC50” value in experiment [2] came out at 6.51.
Turning to `N#C[Se]c1ccc(NC(=O)c2ccccc2C(=O)O)cc1`, the IC50 in the experiment on Leishmania infantum [1] and with THP-1 was > 25 µM each time.
On to `O=C(O)C1CCCCC1C(=O)Nc1ccc([Se][Se]c2ccc(NC(=O)C3CCCCC3C(=O)O)cc2)cc1` (centres undefined), for which the “Ratio IC50” value in experiment [2] was >12.31. For the same compound, the IC50 is 2.03 µM in the experiment with Leishmania infantum [1], 18.5 µM in experiment [4] and > 25 µM with THP-1. Besides, the outcome in the experiment on Leishmania infantum [5] was Active.
With `O=C(NC(=[Se])Nc1ccc([Se][Se]c2ccc(NC(=[Se])NC(=O)c3ccc([N+](=O)[O-])cc3)cc2)cc1)c1ccc([N+](=O)[O-])cc1`, the “Ratio IC50” value in experiment [2] was >11.01. Further, the IC50 is 2.27 µM in the experiment with Leishmania infantum [1] and > 25 µM in the experiment on THP-1.
`O=C(O)CCC(=O)Nc1ccc([Se][Se]c2ccc(NC(=O)CCC(=O)O)cc2)cc1`: the “Ratio IC50” value in experiment [2] is listed as >3.16. For the same compound, the results for the IC50 in the experiment with Leishmania infantum [1] and in the experiment with THP-1 were 7.9 µM and > 25 µM, respectively.
Taken in the same sequence, the figures for `N#C[Se]c1ccc(NC(=O)c2ccccc2-c2ccccc2C(=O)O)cc1` were >2.34, 10.7 µM and > 25 µM.
In the case of `CCCCCCCCCCCCCCCCCCOCC(COP(=O)([O-])OCC[N+](C)(C)C)OC` (centres undefined) [EDELFOSINE], the “Ratio IC50” value in experiment [2] turned out to be 6.01. The outcome in the experiment on Leishmania infantum [5] was Active.
With `O=C(NC(=[Se])Nc1ccc([Se][Se]c2ccc(NC(=[Se])NC(=O)c3cc4ccccc4s3)cc2)cc1)c1cc2ccccc2s1`, the “Ratio IC50” value in experiment [2] is >1.71. Moreover, the IC50 in the experiment on Leishmania infantum [1] is 14.6 µM; with THP-1, > 25 µM.
In the case of `N#C[Se]c1ccc(NC(=O)c2nccnc2C(=O)O)cc1`, the IC50 in the experiment with Leishmania infantum [1] and in the experiment on THP-1 was > 25 µM in each case.
`N#C[Se]c1ccc(NC(=O)COCC(=O)O)cc1`: the IC50 in the experiment on Leishmania infantum [1] and with THP-1 was > 25 µM each time.
For `O=C(NC(=[Se])Nc1ccc([Se][Se]c2ccc(NC(=[Se])NC(=O)c3ccc4c(c3)OCO4)cc2)cc1)c1ccc2c(c1)OCO2`, the “Ratio IC50” value in experiment [2] is 1.35. Further, the IC50 is 9.98 µM in the experiment on Leishmania infantum [1] and 13.5 µM with THP-1.
With `O=C(NC(=[Se])Nc1ccc([Se][Se]c2ccc(NC(=[Se])NC(=O)c3cccs3)cc2)cc1)c1cccs1`, the “Ratio IC50” value in experiment [2] is given as 4.87. Also, the IC50 in the experiment on Leishmania infantum [1] turned out to be 4.55 µM; in the experiment on THP-1, 22.2 µM.
The like results for `O=C(O)c1ccccc1C(=O)Nc1ccc([Se][Se]c2ccc(NC(=O)c3ccccc3C(=O)O)cc2)cc1` were, in that order, >5.47, 4.57 µM and > 25 µM.
`CCN(CC)CCCC(C)Nc1c2ccc(Cl)cc2nc2ccc(OC)cc12` (centres undefined) [QUINACRINE] displayed an IC50 in experiment [4] of 17 µM.
Take `N#C[Se]c1ccc(NC(=O)CCC(=O)O)cc1`: the “Ratio IC50” value in experiment [2] is listed as >2.2. Moreover, the IC50 was 11.3 µM in the experiment on Leishmania infantum [1] and > 25 µM in the experiment with THP-1.
As for `O=C(NC(=[Se])Nc1ccc([Se][Se]c2ccc(NC(=[Se])NC(=O)c3ccco3)cc2)cc1)c1ccco1`, in experiment [2], the “Ratio IC50” value stood at 11.19. In addition, the IC50 in the experiment on Leishmania infantum [1] was 0.67 µM; in experiment [4], 9.22 µM; in the experiment on THP-1 it was 7.44 µM. Besides, the outcome in the experiment with Leishmania infantum [5] was Active.
Turning to `O=C(NC(=[Se])Nc1ccc([Se][Se]c2ccc(NC(=[Se])NC(=O)c3sccc3Cl)cc2)cc1)c1sccc1Cl`, the “Ratio IC50” value in experiment [2] was >4.48. Moreover, the IC50 in the experiment with Leishmania infantum [1] was 5.57 µM; with THP-1 it was > 25 µM.
Take `O=C(NC(=[Se])Nc1ccc([Se][Se]c2ccc(NC(=[Se])NC(=O)c3ccccc3)cc2)cc1)c1ccccc1`: the IC50 with Leishmania infantum [1] and in the experiment on THP-1 was > 25 µM each time.
On to `O=C(NC(=[Se])Nc1ccc([Se][Se]c2ccc(NC(=[Se])NC(=O)c3cc4ccccc4nc3-c3ccccc3)cc2)cc1)c1cc2ccccc2nc1-c1ccccc1`, for which the “Ratio IC50” value in experiment [2] worked out at 1.34. The IC50 in the experiment with Leishmania infantum [1] was determined as 6.18 µM; in the experiment with THP-1, 8.5 µM.
The like results for `CSc1ccc(C(=O)NC(=[Se])Nc2ccc([Se][Se]c3ccc(NC(=[Se])NC(=O)c4ccc(SC)cc4)cc3)cc2)cc1` were, in that order, >1.85, 13.5 µM and > 25 µM.
For the compound `O=C(O)/C=C\C(=O)Nc1ccc([Se][Se]c2ccc(NC(=O)/C=C\C(=O)O)cc2)cc1`, the IC50 in the experiment on Leishmania infantum [1] and in the experiment with THP-1 was > 25 µM throughout.
